{"source": "ChEMBL document CHEMBL1125428", "about": "“Development of 2,3-dihydro-6-(3-phenoxypropyl)-2-(2-phenylethyl)-5-benzofuranol (L-670,630) as a potent and orally active inhibitor of 5-lipoxygenase” (J Med Chem, 1992)", "key": {"Rattus norvegicus [1]": {"test_system": "Rattus norvegicus", "assay": "Total radioactivity in tissues of male sd rats dosed orally with H-labeled compound at 21 mg/kg after 24 hr r in liver", "assay_type": "functional", "settings": "route oral", "in_short": "(§1)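 Male Sprague-Dawley rats received ³H-labelled drug (phenoxy ring, 3.96 μCi/mg) in PEG-400 by gavage at 21 mg/kg. Animals were killed at 5, 15, 30 min and at 1, 2, 4, 24 and 48 h. Homogenates were pooled per group, and total radioactivity was measured as the mean of duplicate combustions, in μg equiv/g. Two or three rats were used per point, except one rat at 24 and 48 h.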"}, "Rattus norvegicus [2]": {"test_system": "Rattus norvegicus", "assay": "Amount of radioactivity elute with H-labeled at 21 mg/kg after 4 hr using RP-HPLC. at a dose of […] in lung of male sd rat."}, "Rattus norvegicus [3]": {"test_system": "Rattus norvegicus", "assay": "Total radioactivity in tissues of male sd rats dosed intravenously with H-labeled compound at 21 mg/kg after 4 hr in kidney", "assay_type": "functional", "settings": "route intravenous", "in_short": "(§2)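 Male Sprague-Dawley rats given ³H compound iv via femoral vein in PEG-400, 21 mg/kg, 3.96 μCi/mg. Killed at 2, 10, 30 min, 1, 2 and 4 h. Total radioactivity measured by combustion of composited tissue homogenates, in duplicate. Two or three rats per time point, one at 10 and 30 min.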"}, "Rattus norvegicus [4]": {"test_system": "Rattus norvegicus", "assay": "Total radioactivity in tissues of male sd rats dosed orally with H-labeled compound at 21 mg/kg after 24 hr r in plasma", "assay_type": "functional", "settings": "route oral", "in_short": "as §1"}, "Rattus norvegicus [5]": {"test_system": "Rattus norvegicus", "assay": "Total radioactivity in tissues of male sd rats dosed orally with H-labeled compound at 21 mg/kg after 4 hr in liver", "assay_type": "functional", "settings": "route oral", "in_short": "as §1"}, "Rattus norvegicus [6]": {"test_system": "Rattus norvegicus", "assay": "Total radioactivity in tissues of male sd rats dosed intravenously with H-labeled compound at 21 mg/kg after 2 min in lung", "assay_type": "functional", "settings": "route intravenous", "in_short": "as §2"}, "Rattus norvegicus [7]": {"test_system": "Rattus norvegicus", "assay": "Total radioactivity in tissues of male sd rats dosed orally with H-labeled compound at 21 mg/kg after 4 hr in plasma", "assay_type": "functional", "settings": "route oral", "in_short": "as §1"}, "Rattus norvegicus [8]": {"test_system": "Rattus norvegicus", "assay": "Total radioactivity in tissues of male sd rats dosed intravenously with H-labeled compound at 21 mg/kg after 1 hr in plasma", "assay_type": "functional", "settings": "route intravenous"}, "Rattus norvegicus [9]": {"test_system": "Rattus norvegicus", "assay": "Total radioactivity in tissues of male sd rats dosed intravenously with H-labeled compound at 21 mg/kg after 2 hr in liver", "assay_type": "functional", "settings": "route intravenous", "in_short": "as §2"}, "Rattus norvegicus [10]": {"test_system": "Rattus norvegicus", "assay": "Total radioactivity in tissues of male sd rats dosed intravenously with H-labeled compound at 21 mg/kg after 1 hr in lung", "assay_type": "functional", "settings": "route intravenous", "in_short": "as §2"}, "Rattus norvegicus [11]": {"test_system": "Rattus norvegicus", "assay": "Total radioactivity in tissues of male sd rats dosed orally with H-labeled compound at 21 mg/kg after 15 min in liver", "assay_type": "functional", "settings": "route oral", "in_short": "as §1"}, "[12]": {"target": "Arachidonate 5-lipoxygenase (Homo sapiens)", "assay": "Inhibitory activity of LTB4 production in human PMN"}, "Rattus norvegicus [13]": {"species_on_record": "Rattus norvegicus", "assay": "Percentage inhibition against antigen induced dyspnea in hyperactive inbred rat at a dose of […]", "assay_type": "functional", "settings": "dose 0.15 mg/kg"}, "Rattus norvegicus [14]": {"test_system": "Rattus norvegicus", "assay": "Total radioactivity in tissues of male sd rats dosed orally with H-labeled compound at 21 mg/kg after 15 min in lung", "assay_type": "functional", "settings": "route oral", "in_short": "as §1"}, "Rattus norvegicus [15]": {"test_system": "Rattus norvegicus", "assay": "Total radioactivity in tissues of male sd rats dosed intravenously with H-labeled compound at 21 mg/kg after 2 hr in plasma", "assay_type": "functional", "settings": "route intravenous"}, "[16]": {"target": "T1, Polyunsaturated fatty acid 5-lipoxygenase (Rattus norvegicus, UniProt P12527)", "T1 sequence (P12527 whole entry)": "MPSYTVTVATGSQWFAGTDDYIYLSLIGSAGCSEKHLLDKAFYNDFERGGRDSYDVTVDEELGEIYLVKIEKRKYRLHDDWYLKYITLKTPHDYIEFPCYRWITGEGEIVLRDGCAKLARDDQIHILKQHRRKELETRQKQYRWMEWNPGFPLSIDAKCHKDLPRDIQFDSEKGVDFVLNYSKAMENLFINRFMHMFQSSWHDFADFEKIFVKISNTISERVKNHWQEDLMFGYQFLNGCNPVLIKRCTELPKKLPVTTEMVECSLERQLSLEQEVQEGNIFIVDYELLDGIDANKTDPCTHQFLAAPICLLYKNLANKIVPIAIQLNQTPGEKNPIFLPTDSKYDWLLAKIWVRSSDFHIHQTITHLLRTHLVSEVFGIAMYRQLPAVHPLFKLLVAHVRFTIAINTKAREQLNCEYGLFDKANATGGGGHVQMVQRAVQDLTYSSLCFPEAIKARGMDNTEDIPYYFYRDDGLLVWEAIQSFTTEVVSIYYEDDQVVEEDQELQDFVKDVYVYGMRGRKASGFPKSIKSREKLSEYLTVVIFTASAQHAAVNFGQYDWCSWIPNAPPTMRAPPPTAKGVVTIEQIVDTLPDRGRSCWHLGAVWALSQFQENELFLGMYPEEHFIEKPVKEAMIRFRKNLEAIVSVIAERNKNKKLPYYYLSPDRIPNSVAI", "assay": "Tested for its inhibitory activity against arachidonic acid in rat 5-lipoxygenase.", "in_short": "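10000g supernatant from rat PMN leukocytes incubated 10 min with [14C]arachidonic acid. 5-Lipoxygenase activity taken as percentage conversion to 5-HETE plus 5,12-diHETEs.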"}, "Rattus norvegicus [17]": {"test_system": "Rattus norvegicus", "assay": "Total radioactivity in tissues of male sd rats dosed orally with H-labeled compound at 21 mg/kg after 30 min in lung", "assay_type": "functional", "settings": "route oral", "in_short": "as §1"}, "Rattus norvegicus [18]": {"test_system": "Rattus norvegicus", "assay": "Total radioactivity in tissues of male sd rats dosed orally with H-labeled compound at 21 mg/kg after 1 hr in plasma", "assay_type": "functional", "settings": "route oral", "in_short": "as §1"}, "[19]": {"assay": "Measure of AUCpo/AUCiv x 100% of the parent compound before (free) and after (total) beta-glucuronidase treatment; total 54%", "assay_type": "ADME, organism-based", "settings": "in vivo, po; read-out: Bioavailabiility"}, "Rattus norvegicus [20]": {"test_system": "Rattus norvegicus", "assay": "Total radioactivity in tissues of male sd rats dosed orally with H-labeled compound at 21 mg/kg after 4 hr in kidney", "assay_type": "functional", "settings": "route oral", "in_short": "as §1"}, "[21]": {"assay": "Peak concentration of drug in rat plasma after oral dosing at 20 mg/kg. Concentration of parent compound was measured before (free) and after (total) beta-glucuronidase treatment; total 0.5 uM", "assay_type": "ADME, organism-based", "set-up": "dose 20 mg/kg, route oral", "settings": "read-out: Plasma level"}, "Rattus norvegicus [22]": {"test_system": "Rattus norvegicus", "assay": "Total radioactivity in tissues of male sd rats dosed intravenously with H-labeled compound at 21 mg/kg after 2 min in kidney", "assay_type": "functional", "settings": "route intravenous", "in_short": "as §2"}, "Rattus norvegicus [23]": {"test_system": "Rattus norvegicus", "assay": "Total radioactivity in tissues of male sd rats dosed orally with H-labeled compound at 21 mg/kg after 48 hr in liver", "assay_type": "functional", "settings": "route oral", "in_short": "as §1"}, "Rattus norvegicus [24]": {"test_system": "Rattus norvegicus", "assay": "Total radioactivity in tissues of male sd rats dosed orally with H-labeled compound at 21 mg/kg after 1 hr in kidney", "assay_type": "functional", "settings": "route oral", "in_short": "as §1"}, "Rattus norvegicus [25]": {"test_system": "Rattus norvegicus", "assay": "Total radioactivity in tissues of male sd rats dosed orally with H-labeled compound at 21 mg/kg after 30 min in kidney", "assay_type": "functional", "settings": "route oral", "in_short": "as §1"}}}
{"smiles": "Oc1cc2c(cc1CCCOc1ccccc1)OC(CCc1ccccc1)C2", "note": "(stereo not given)", "values": [{"measurement": "Total radioactivity", "setting": "Rattus norvegicus [1]", "value": 0.68, "unit": "ug equiv g-1"}, {"measurement": "Activity", "setting": "Rattus norvegicus [2]", "value": 8.9, "unit": "%"}, {"measurement": "Total radioactivity", "setting": "Rattus norvegicus [3]", "value": 2.82, "unit": "ug equiv g-1"}, {"measurement": "Total radioactivity", "setting": "Rattus norvegicus [4]", "value": 0.64, "unit": "ug equiv g-1"}, {"measurement": "Total radioactivity", "setting": "Rattus norvegicus [5]", "value": 13.77, "unit": "ug equiv g-1"}, {"measurement": "Total radioactivity", "setting": "Rattus norvegicus [6]", "value": 100.78, "unit": "ug equiv g-1"}, {"measurement": "Total radioactivity", "setting": "Rattus norvegicus [7]", "value": 3.27, "unit": "ug equiv g-1"}, {"measurement": "Total radioactivity", "setting": "Rattus norvegicus [8]", "value": 3.34, "unit": "ug equiv g-1"}, {"measurement": "Total radioactivity", "setting": "Rattus norvegicus [9]", "value": 3.31, "unit": "ug equiv g-1"}, {"measurement": "Total radioactivity", "setting": "Rattus norvegicus [10]", "value": 40.77, "unit": "ug equiv g-1"}, {"measurement": "Total radioactivity", "setting": "Rattus norvegicus [11]", "value": 7.82, "unit": "ug equiv g-1"}, {"measurement": "IC50", "setting": "[12]", "value": 6, "unit": "nM"}, {"measurement": "inhibition in vivo at […]", "setting": "Rattus norvegicus [13]", "value": 55, "unit": "%"}, {"measurement": "Total radioactivity", "setting": "Rattus norvegicus [14]", "value": 190.97, "unit": "ug equiv g-1"}, {"measurement": "Total radioactivity", "setting": "Rattus norvegicus [15]", "value": 0.88, "unit": "ug equiv g-1"}, {"measurement": "IC50", "setting": "[16]", "value": 23, "unit": "nM"}, {"measurement": "Total radioactivity", "setting": "Rattus norvegicus [17]", "value": 4.11, "unit": "ug equiv g-1"}, {"measurement": "Total radioactivity", "setting": "Rattus norvegicus [18]", "value": 1.41, "unit": "ug equiv g-1"}, {"measurement": "bioavailability", "setting": "[19]", "value": 5, "unit": "%"}, {"measurement": "Total radioactivity", "setting": "Rattus norvegicus [20]", "value": 2.75, "unit": "ug equiv g-1"}, {"measurement": "Cmax", "setting": "[21]", "value": 300, "unit": "nM"}, {"measurement": "Total radioactivity", "setting": "Rattus norvegicus [22]", "value": 51.19, "unit": "ug equiv g-1"}, {"measurement": "Total radioactivity", "setting": "Rattus norvegicus [23]", "value": 0.11, "unit": "ug equiv g-1"}, {"measurement": "Total radioactivity", "setting": "Rattus norvegicus [24]", "value": 1.62, "unit": "ug equiv g-1"}, {"measurement": "Total radioactivity", "setting": "Rattus norvegicus [25]", "value": 0.85, "unit": "ug equiv g-1"}]}
